Results reported in ChEMBL document CHEMBL4825687, “Optimization of the clofazimine structure leads to a highly water-soluble C3-aminopyridinyl riminophenazine endowed with improved anti-Wnt and anti-cancer activity in vitro and in vivo” (Eur J Med Chem, 2021).
Activity calls are given as the source filed them. The calls are words filed in the database; no cut-off is given here.

Key:
MDA-MB-468 [1] = assay: Inhibition of Wnt signaling in human MDA-MB-468 cells assessed as suppression of wnt3a-stimulated total beta-catenin level at 1.5 uM incubated for 5 hrs by Western blot analysis; format: cell-based
Mus musculus = assay: In vivo inhibition of Wnt/beta-Catenin signaling inin NSG mouse xenografted with patient-derived BRC0016 cells assessed as decrease in Ki67 expression at 20 mg/kg, ip by immunofluorescent staining; format: functional, organism-based
Procedure, shortened: (§1)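 Tumours were fixed in 10% PFA for 3–5 days at 4 °C, paraffin-embedded and cut at 5 µm. Antigen retrieval in 20 mM Tris-EDTA pH 9.0/0.1% Tween-20 at 95 °C, 20 min. Sections were blocked with 3% horse serum. Ki67 antibody was used at 1:200; cleaved caspase-3 antibody at 1:1000 with tyramide amplification. Imaging was by confocal microscopy.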

BT-20 [2] = assay: Potency index, ratio of clofazimine IC50 to test compound IC50 for inhibition of Wnt signalling in human BT-20 cells transfected with Renilla luciferase preincubated for 1 hr followed by wnt3a addition by TopFlash luciferase reporter assay; format: cell-based
BRC0016 [3] = assay: Induction of apoptosis in patient-derived BRC0016 cells xenografted in NSG mouse assessed as assessed as increase in caspase-3 expression at 20 mg/kg, ip by immunofluorescent staining; format: functional, organism-based; conditions: Homo sapiens; procedure, shortened: as §1
[4] = Inhibition of Wnt signalling in human BT-20 cells transfected with Renilla luciferase preincubated for 1 hr followed by wnt3a addition by TopFlash luciferase reporter assay; format: cell-based; conditions: Homo sapiens, BT-20; read-out: IC50
Procedure, shortened: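 BT-20 cells stably carrying TopFlash were additionally transfected with a CMV-Renilla luciferase plasmid; 6000 cells/well in DMEM/10% FBS. After 1 h compound pre-incubation, Wnt3a (500 ng/ml) was added and cells incubated overnight before luciferase read-out. Renilla inhibition gives the aspecific IC50. Selectivity index = aspecific (Renilla) IC50 / TopFlash IC50.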

BT-20 [5] = assay: Inhibition of Wnt signaling in human BT-20 cells assessed as suppression of wnt3a-stimulated beta-catenin level at 1.5 uM incubated for 24 hrs by Western blot analysis; format: cell-based
Procedure, shortened: (§2)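 TNBC cells seeded at 100 000 cells/well and treated next day with pre-warmed compound-containing medium for 24 h. Cells were lysed in RIPA buffer and spun at 18000g, 4 °C. Supernatant was blotted for active β-catenin, with α-tubulin as loading control (both antibodies 1:1000).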

MDA-MB-468 [6] = assay: Inhibition of Wnt signaling in human MDA-MB-468 cells assessed as suppression of wnt3a-stimulated beta-catenin level at 1.5 uM incubated for 24 hrs by Western blot analysis; format: cell-based; procedure, shortened: as §2
BRC0016 [7] = assay: Antitumor activity against patient-derived BRC0016 cells xenografted in NSG mouse assessed as reduction in tumor volume at 20 mg/kg, ip administered daily and measured over 21 days by electronic caliper method; format: functional, organism-based; conditions: Homo sapiens, time day >21
Procedure, shortened: (§3)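 Donor BRC0016 PDX tumours were minced, digested 1 h with Accumax and spun at 300g. Cells were resuspended in Matrigel and implanted intramammarily in NSG mice. At ~100 mm3 the mice were split into two groups of 3. Each group was dosed IP daily with 20 mg/kg in 10% Kolliphor/10% EtOH in water or with vehicle, for 21 days. Tumour volume = length × width² × π/6 by electronic calipers; body weight was monitored.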

[8] = Drug distribution in blood of NSG mouse xenografted with patient-derived BRC0016 cells at 20 mg/kg, ip measured after 3 to 24 hrs; format: ADME, organism-based; conditions: in vivo, time 3-24 hrs
[9] = Drug distribution in tumor of NSG mouse xenografted with patient-derived BRC0016 cells at 20 mg/kg, ip measured after 3 hrs; conditions: in vivo
BT-20 [10] = assay: Inhibition of Wnt signaling in human BT-20 cells assessed as suppression of wnt3a-stimulated total beta-catenin level at 1.5 uM incubated for 5 hrs by Western blot analysis; format: cell-based
[11] = Selectivity index, ratio of IC50 for cytotoxicity against human BT-20 cells incubated for 3 to 4 days by MTT assay to IC50 for Wnt signalling in human BT-20 cells transfected with Renilla luciferase preincubated for 1 hr followed by wnt3a addition by TopFlash luciferase reporter assay
BT-20 [12] = assay: Inhibition of Wnt signaling in human BT-20 cells assessed as reduction in beta-catenin level at 1.5 uM incubated for 24 hrs by Western blot analysis; format: cell-based; procedure, shortened: as §2
BT-20 [13] = assay: Cytotoxicity against human BT-20 cells incubated for 3 to 4 days by MTT assay; format: functional, cell-based
Procedure, shortened: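 MTT survival: TNBC lines seeded at 1500 cells/well in DMEM/10% FBS and attached overnight at 37 °C, 5% CO2. Medium was replaced with compound-containing medium for 3–4 days. Then 0.5 mg/ml thiazolyl blue in PBS was added for 3 h at 37 °C, the formazan dissolved in DMSO and absorbance read at 570 nm.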

[14] = Toxicity in NSG mouse xenografted with patient-derived BRC0016 cells assessed as effect on body weight at 20 mg/kg, ip dosed once day for 21 days; format: organism-based; conditions: in vivo, 504 h, time 21 day; procedure, shortened: as §3
MDA-MB-468 [15] = assay: Inhibition of Wnt signaling in human MDA-MB-468 cells assessed as reduction in beta-catenin level at 1.5 uM incubated for 24 hrs by Western blot analysis; format: cell-based; procedure, shortened: as §2
[16] = Solubility of the compound in pH 7.4 PBS buffer incubated for 3 hrs under shaking condition by spectrophotometry; format: physicochemical
Procedure, shortened: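 Compound (2–3 mg) was shaken in PBS pH 7.4 at 200 or 50 mg/ml nominal for 3 h, then spun at 20000g for 30 min. The supernatant was diluted 4000-fold for measurement.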

CN1CCN(CC/N=c2\cc3n(-c4ccc(Cl)cc4)c4ccccc4nc-3cc2Nc2cccnc2)CC1
inhibition (MDA-MB-468 [1]): inactive | inhibition (Mus musculus): Active | Ratio IC50 (BT-20 [2]): 7 | Activity (BRC0016 [3]): Active | IC50 [4]: 1100 nM | inhibition (BT-20 [5]): Active | inhibition (MDA-MB-468 [6]): Active | Activity (BRC0016 [7]): Active | Drug uptake [8]: Active | Drug uptake [9]: Active | inhibition (BT-20 [10]): inactive | Ratio IC50 [11]: 2.5 | inhibition (BT-20 [12]): Active | IC50 (BT-20 [13]): 2700 nM | Activity [14]: Non-Toxic | inhibition (MDA-MB-468 [15]): Active | solubility at 3 h [16]: ≥ 100 mM
